The text below walks through data of ChEMBL document CHEMBL3612020.

Structures are written as SMILES. A value given as a limit tells only on which side of the number the result lay.

For one data set, the target named is D-amino-acid oxidase (Homo sapiens, UniProt P14920). Briefly: Inhibition of recombinant human DAAO expressed in HEK cells using D-serine as substrate assessed as formation of alpha-keto acid, ammonia, […] after 20 mins by horseradish peroxidase/o-phenylenediamine-based assay. On the set-up: species or system HEK293. A digest of the protocol:
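Human DAAO from HEK cells: lysate in 50 mM Tris pH 8.5 with 100 µM FAD, sonicated, then ion-exchange purified with a 0–0.5 M NaCl gradient. […] Enzyme set to give 2.0 mOD/min uninhibited. Rate read as absorbance change at 411 nm. Mean ± SD of ≥4 experiments in most cases.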

Data set [1] can be described thus: Metabolic stability in mouse liver microsomes assessed as compound remaining at 5 uM after 60 mins by LC/MS/MS analysis in presence of UDPGA. Type of data set: ADME. Particulars: 1 h. An outline of the steps: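 Glucuronidation in mouse liver microsomes (0.5 mg/mL): 50 mM Tris-HCl pH 7.5, 8 mM MgCl2, 25 µg/mL alamethicin, pre-incubated at 37 °C. Started with 2 mM UDPGA (final), in duplicate, for 60 min. Quenched with cold acetonitrile plus internal standard; LC/MS/MS read-out, with cofactor-free controls.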

Data set [2] can be described thus: Metabolic stability in mouse liver microsomes assessed as compound remaining at 5 uM after 60 mins by LC/MS/MS analysis in presence of NADPH. Type of data set: ADME. To be noted: 1 h. A digest of the protocol: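 Mouse liver microsomes (0.5 mg/mL) with 5 µM test compound in 100 mM potassium phosphate pH 7.4 plus NADPH regenerating system (1.3 mM NADPH). Reaction started with microsomes, run in duplicate for 60 min, quenched with cold acetonitrile containing internal standard. Parent quantified by LC/MS/MS; cofactor-free controls included.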

D-amino-acid oxidase, sequence (P14920 whole entry): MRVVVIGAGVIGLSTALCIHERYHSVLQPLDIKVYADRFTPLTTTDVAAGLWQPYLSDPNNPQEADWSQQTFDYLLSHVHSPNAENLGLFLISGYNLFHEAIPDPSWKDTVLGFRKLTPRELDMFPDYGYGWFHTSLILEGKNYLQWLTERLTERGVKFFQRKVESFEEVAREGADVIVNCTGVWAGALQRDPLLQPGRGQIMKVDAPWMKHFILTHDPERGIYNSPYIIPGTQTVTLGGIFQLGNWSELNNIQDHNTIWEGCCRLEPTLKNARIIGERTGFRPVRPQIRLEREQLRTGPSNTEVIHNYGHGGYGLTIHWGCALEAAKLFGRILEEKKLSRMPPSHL

Regarding `O=c1[nH]c(=O)n(CCc2ccccc2)cc1O`, the IC50 (in general, the concentration that inhibits the measured activity by half) on D-amino-acid oxidase turned out to be 80 nM. The Stability result in data set [1] is given as “<= 1%”.

Take `O=c1[nH]c(=O)n(CCc2ccccn2)nc1O`: the IC50 at D-amino-acid oxidase worked out at 760 nM.

For the molecule `O=c1[nH]c(=O)n(CCn2cccn2)nc1O`, on D-amino-acid oxidase, the IC50 worked out at 330 nM.

As to `O=c1[nH]c(=O)n(CCc2cccc(O)c2)nc1O`, on D-amino-acid oxidase, the IC50 turned out to be 160 nM.

Regarding `COc1ccc(CCn2nc(O)c(=O)[nH]c2=O)cc1`, at D-amino-acid oxidase, the IC50 is 120 nM.

For `O=c1[nH]c(=O)n(CCc2ccc(Oc3ccccc3)cc2)nc1O`, the IC50 at D-amino-acid oxidase is 80 nM.

As for `O=c1[nH]c(=S)n(CCc2ccccc2)nc1O`, the Stability in data set [2] is 87%; in data set [1] it was “>= 99%”.

Consider `O=c1[nH]c(=O)n(CCCc2ccccc2)nc1O`, for which the IC50 at D-amino-acid oxidase was 1700 nM.

With `O=c1[nH]c(=O)n(CCc2ccc(Cl)cc2)nc1O`, the IC50 on D-amino-acid oxidase was found to be 40 nM.

For the molecule `O=c1[nH]c(=O)n(Cc2ccccc2)nc1O`, the IC50 at D-amino-acid oxidase stood at 5100 nM.

`Cc1ccc(CCn2nc(O)c(=O)[nH]c2=O)cc1`: the IC50 on D-amino-acid oxidase was 90 nM.

With `O=c1[nH]c(=O)n(CCc2ccc(O)cc2)nc1O`, the IC50 at D-amino-acid oxidase was found to be 110 nM.

As for `O=c1[nH]c(=O)n(CCn2cnc3ccccc32)nc1O`, the IC50 on D-amino-acid oxidase was 440 nM.

With `O=c1[nH]c(=O)n(CCc2cccc(Oc3ccccc3)c2)nc1O`, the IC50 on D-amino-acid oxidase came out at 240 nM.

Take `COc1ccccc1CCn1nc(O)c(=O)[nH]c1=O`: at D-amino-acid oxidase, the IC50 was determined as 270 nM.

For `O=c1cc(CSc2ccc(Cl)c(Cl)c2)occ1O`, the Stability in data set [1] was determined as 5%.

As for `Cc1ccccc1CCn1nc(O)c(=O)[nH]c1=O`, the concentration for half-maximal inhibition (IC50) on D-amino-acid oxidase stood at 80 nM.
